Results on eleven molecules are retold here after ChEMBL document CHEMBL3228039, “Synthesis and evaluation of the antiovulatory activity of a variety of melatonin analogues” (J Med Chem, 1979).

Calls of active or inactive are those of the source. The rule behind the calls is not given here.

Data set [1] has as its system Rattus norvegicus. Kind of data set: Antiovulatory activity in Sprague-Dawley rat assessed as blockage of luteinizing hormone surge by measuring reduction in ovulation at 8 mg/kg, po by microscopic analysis. It counts as functional, organism-based. Further details: dose 8 mg/kg. The method, boiled down:
(§1)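 Female rats (270-300 g) with at least two consecutive 4-day estrus cycles, tracked by daily vaginal smears, were used on the day of proestrus. A single dose was given at 1200 h, either iv in 50% Me2SO or orally in PEG 400. Controls received vehicle only. Rats were killed on the day of estrus, and oviducts were examined microscopically for ova. Absence of ova was scored as ovulation blocked.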

In data set [2] the test system is Rattus norvegicus. Kind of data set: Antiovulatory activity in Sprague-Dawley rat assessed as blockage of luteinizing hormone surge by measuring reduction in ovulation at 8 mg/kg, iv by microscopic analysis. It counts as functional, organism-based. Further details: dose 8 mg/kg. The method, boiled down: as §1
For data set [3], the system named is Rattus norvegicus. Kind of data set: Antiovulatory activity in Sprague-Dawley rat assessed as blockage of luteinizing hormone surge by measuring reduction in ovulation at 4 mg/kg, iv by microscopic analysis. It counts as functional, organism-based. More on the design: dose 4 mg/kg. In outline:
as §1

The subject of data set [4] is Rattus norvegicus. In words: Antiovulatory activity in Sprague-Dawley rat assessed as blockage of luteinizing hormone surge by measuring reduction in ovulation at 5 mg/kg, po by microscopic analysis. It counts as functional, organism-based. More on the design: dose 5 mg/kg. In outline:
as §1

The species entered for the next data set is Xenopus laevis. In words: Melatonin-like activity in tadpole by blanching test. It counts as functional, organism-based.
A short description of data set [5]: Half life in serum (unknown origin) after first 2 hrs post iv dose. It counts as ADME, organism-based.
Data set [6] has as its system Rattus norvegicus. Kind of data set: Antiovulatory activity in Sprague-Dawley rat assessed as blockage of luteinizing hormone surge by measuring reduction in ovulation at 4 mg/kg, po by microscopic analysis. It counts as functional, organism-based. Further details: dose 4 mg/kg. The method, boiled down: as §1
A short description of data set [7]: Half life in rat plasma after 30 mins. It counts as ADME, cell-free.
Data set [8] in a line: Half life in rat plasma after 2 hrs. It counts as ADME, cell-free.

For `CC(=O)NCCc1c[nH]c2ccc(OC(C)=O)cc12`, the result in the data set with Rattus norvegicus [1] and in the data set with Rattus norvegicus [2] was Active.

Turning to `COc1cc2c(CCNC(C)=O)c[nH]c2cc1Cl`, the result in the data set with Rattus norvegicus [3] and with Rattus norvegicus [4] was inactive. In addition, in the data set listed under Xenopus laevis, the result was Active. In [5], this molecule displayed a half-life of 27 min.

With `COc1ccc2c(c1)c(CCNC(C)=O)cn2C`, the outcome in the data set with Rattus norvegicus [1] was Active.

In the case of `CCOc1ccc2[nH]cc(CCNC(C)=O)c2c1`, in the data set with Rattus norvegicus [1], the result was Active.

With `COc1cc2c(CCNC(=O)C34CC5CC(CC(C5)C3)C4)c[nH]c2cc1Cl`, the outcome in the data set on Rattus norvegicus [1] was Active.

With `COc1cc2c(CCNC(C)=O)c[nH]c2cc1C`, in the data set on Rattus norvegicus [1], the outcome was Active.

With `COc1ccc2[nH]cc(CCNC(C)=O)c2c1Cl`, the result in the data set on Rattus norvegicus [1] was Active.

For the molecule `CC(=O)NCCc1c[nH]c2ccc(OC3CCCC3)cc12`, the outcome in the data set with Rattus norvegicus [1] was Active.

Take `CCC(=O)NCCc1c[nH]c2cc(Cl)c(OC)cc12`: the result in the data set with Rattus norvegicus [6] was inactive.

With `COc1ccc2[nH]cc(CCNC(C)=O)c2c1` [MELATONIN], the half-life in [7] was 15 min; in [8], 12 min; in [5] it was greater than 12 min.

With `CC(=O)NCCc1c[nH]c2ccc(O)cc12`, the outcome in the data set with Rattus norvegicus [1] and in the data set on Rattus norvegicus [2] was Active.
